Test results: ChEMBL document CHEMBL3877303 (J Med Chem, 2017)
The source made the active and inactive calls. No cut-off for these calls is given here.

Tests used:
[1] = target: T1, Mast/stem cell growth factor receptor Kit (Homo sapiens, UniProt P10721); details: 1 uM
[2] = target: T1, Mast/stem cell growth factor receptor Kit; details: 1 uM; remark: listed apart in the source
[3] = target: Epithelial discoidin domain-containing receptor 1 (Homo sapiens, UniProt Q08345); assay: Inhibition of human GST-tagged DDR1 cytoplasmic domain expressed in baculovirus expression system measured after 1 hr by FRET based Z'Lyte assay
Outline: (§1)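 Z'-LYTE FRET biochemical kinase assay run by Invitrogen on selected kinases identified from binding profiling; IC50 from dose-response.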

BaF3 = assay: Inhibition of BCR/ABL p210 fusion protein F317L mutant (unknown origin) expressed in BAF3 cells assessed as growth inhibition measured after 72 hrs by CellTiter-Glo or CCK8 assay; type: cell-based; details: Homo sapiens
Outline: (§2)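 BaF3 lines were made by retroviral transduction with kinase-fusion MSCV vectors packaged in HEK293T cells. Cells were selected with puromycin for 48 h, then selected again without IL-3 so growth depends on the introduced kinase. […] They were seeded at 1 to 2.5×10^4 cells/mL with compound dilutions and incubated 72 h. Viability was read by CellTiter-Glo luminescence or CCK-8 absorbance (450/655 nm), normalized to DMSO control; GI50 was curve-fitted from triplicate tests.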

[4] = AUC (0 to t) in Sprague-Dawley rat at 1 mg/kg, iv; type: ADME, organism-based; details: in vivo
Outline: (§3)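 Male Sprague-Dawley rats aged six to eight weeks were fasted overnight and then dosed iv or orally. Blood (~0.2 mL) was drawn from the jugular vein into heparin and kept on ice. Sampling was at 1 min to 8 h for iv and 5 min to 24 h for oral. Plasma was separated by centrifugation at 2-8 °C and stored at -80 °C until analysis.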

[5] = tested on: Mast/stem cell growth factor receptor Kit (Homo sapiens), P10721 [V654A]; assay: Inhibition of Tel-fused c-KIT V654A mutant (unknown origin) expressed in BAF3 cells assessed as growth inhibition measured after 72 hrs by CellTiter-Glo or CCK8 assay; type: cell-based
Outline: as §2

[6] = tested on: Mast/stem cell growth factor receptor Kit (Homo sapiens), P10721 [N822K]; assay: Inhibition of Tel-fused c-KIT N822K mutant (unknown origin) expressed in BAF3 cells assessed as growth inhibition measured after 72 hrs by CellTiter-Glo or CCK8 assay; type: cell-based
Outline: as §2

[7] = target: T1, Mast/stem cell growth factor receptor Kit; assay: Inhibition of c-KIT mediated signaling pathways assessed as reduction in AKT phosphorylation at S473 in human GISTT1 cells at 0.03 to 10 uM measured after 2 hrs by immunoblotting; type: cell-based
Outline: (§4)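 After an ice-cold PBS wash, cells were lysed in RIPA buffer (50 mM Tris pH 8.0) with protease and phosphatase inhibitors, and protein was quantified by BCA. Lysates were run on SDS-PAGE, transferred to PVDF and blocked in 5% milk/TBST. Phospho- and total proteins were probed by immunoblot with ECL detection; β-actin served as loading control.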

[8] = target: T1, Mast/stem cell growth factor receptor Kit; assay: Inhibition of c-KIT mediated signaling pathways assessed as reduction in ERK1/2 phosphorylation at T202/Y204 in human GIST882 cells at 0.03 to 10 uM measured after 2 hrs by immunoblotting; type: cell-based
Outline: as §4

[9] = target: BCR/ABL p210 fusion protein (Homo sapiens, UniProt A1Z199); assay: Inhibition of BCR/ABL p210 fusion protein mediated signaling pathways assessed as reduction in Stat5 phosphorylation at Y694 in human KU812 cells at 0.01 to 3 uM measured after 2 hrs by immunoblotting; type: cell-based
Outline: as §4

[10] = Anticancer activity against human K562 cells xenografted in nu/nu mouse assessed as tumor weight at 50 mg/kg administered via oral gavage measured after 28 days (reference value: 6.75 g); type: functional
Outline: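 Female nu/nu mice received ten million K562 cells subcutaneously in the right flank, in PBS mixed 1:1 with Matrigel. Daily oral gavage began at 200-400 mm³ tumor size, with 4 or 5 mice per group. Dosing was 25, 50 or 100 mg/kg/d or vehicle (0.5% methylcellulose/0.4% Tween80) for 28 days. Body weight and tumor size were normalized to initial values, and final tumor weight was recorded. Data are mean ± SEM.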

[11] = target: Tyrosine-protein kinase ABL1 (Homo sapiens, UniProt P00519); assay: Inhibition of C-terminal His-tagged human ABL1 expressed in baculovirus infected SF9 cells using Tyr 02 peptide as substrate measured after 1 hr by FRET based Z'Lyte assay
[12] = AUC (0 to infinity) in Sprague-Dawley rat at 10 mg/kg, po; type: ADME, organism-based; design: dose 10 mg/kg, time infinity, route oral; details: in vivo
Outline: as §3

[13] = target: Platelet-derived growth factor receptor beta (Homo sapiens, UniProt P09619); assay: Inhibition of recombinant His-tagged human PDGFR-beta cytoplasmic domain (558 to 1106 residues) expressed in baculovirus expression system measured after 1 hr by FRET based Z'Lyte assay
Outline: as §1

[14] = Tmax in Sprague-Dawley rat at 10 mg/kg, po; type: ADME, organism-based; details: in vivo
Outline: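 Male Sprague-Dawley rats, 6-8 weeks old, fasted overnight, dosed iv or po. Jugular vein blood (~0.2 mL, heparin) sampled at 1 min to 8 h (iv) or 5 min to 24 h (po). Plasma separated by centrifugation at 2-8 °C and stored at -80 °C before analysis.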

[15] = target: Macrophage colony-stimulating factor 1 receptor (Homo sapiens, UniProt P07333); assay: Inhibition of recombinant His-tagged human CSF1R cytoplasmic domain expressed in baculovirus expression system measured after 1 hr by FRET based Z'Lyte assay
Outline: as §1

K562 = assay: Induction of apoptosis in human K562 cells xenografted in nu/nu mouse administered daily via oral gavage measured 28 days post compound treatment by TUNEL staining based assay; type: functional, cell-based
Outline: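 K562 xenograft tumors from daily orally dosed mice were fixed in 10% neutral-buffered formalin and paraffin-embedded. Six-micron sections were TUNEL-stained to detect apoptotic nuclei.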

[16] = Half life in Sprague-Dawley rat at 10 mg/kg, po; type: ADME, organism-based; details: in vivo
Outline: as §3

MEG-01 = assay: Induction of apoptosis in human MEG01 cells assessed as increase in cleaved caspase-3 level at 0.1 to 3 uM by Western blot analysis; type: functional, cell-based
[17] = tested on: Mast/stem cell growth factor receptor Kit (Homo sapiens), P10721 [L576P]; assay: Inhibition of Tel-fused c-KIT L576P mutant (unknown origin) expressed in BAF3 cells assessed as growth inhibition measured after 72 hrs by CellTiter-Glo or CCK8 assay; type: cell-based
Outline: as §2

GISTT1 = assay: Induction of apoptosis in human GISTT1 cells assessed as increase in cleaved caspase-3 level at 0.1 to 3 uM by Western blot analysis; type: functional, cell-based
Outline: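 Cells were treated with DMSO or serially diluted compound for the indicated periods. They were washed in ice-cold PBS and lysed in RIPA buffer with protease/phosphatase inhibitors, and protein was quantified by BCA. Lysates were resolved by SDS-PAGE, transferred to PVDF and blocked in 5% milk/TBST. Blots were probed for PARP and caspase-3, with β-actin as loading control, and detected by ECL.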

[18] = target: Serine/threonine-protein kinase 10 (Homo sapiens) (UniProt O94804); assay: Inhibition of LOK (unknown origin) assessed as residual activity at 1 uM by KINOMEscan binding assay relative to control
Serine/threonine-protein kinase 10 (Homo sapiens), sequence (O94804 whole entry, looked up): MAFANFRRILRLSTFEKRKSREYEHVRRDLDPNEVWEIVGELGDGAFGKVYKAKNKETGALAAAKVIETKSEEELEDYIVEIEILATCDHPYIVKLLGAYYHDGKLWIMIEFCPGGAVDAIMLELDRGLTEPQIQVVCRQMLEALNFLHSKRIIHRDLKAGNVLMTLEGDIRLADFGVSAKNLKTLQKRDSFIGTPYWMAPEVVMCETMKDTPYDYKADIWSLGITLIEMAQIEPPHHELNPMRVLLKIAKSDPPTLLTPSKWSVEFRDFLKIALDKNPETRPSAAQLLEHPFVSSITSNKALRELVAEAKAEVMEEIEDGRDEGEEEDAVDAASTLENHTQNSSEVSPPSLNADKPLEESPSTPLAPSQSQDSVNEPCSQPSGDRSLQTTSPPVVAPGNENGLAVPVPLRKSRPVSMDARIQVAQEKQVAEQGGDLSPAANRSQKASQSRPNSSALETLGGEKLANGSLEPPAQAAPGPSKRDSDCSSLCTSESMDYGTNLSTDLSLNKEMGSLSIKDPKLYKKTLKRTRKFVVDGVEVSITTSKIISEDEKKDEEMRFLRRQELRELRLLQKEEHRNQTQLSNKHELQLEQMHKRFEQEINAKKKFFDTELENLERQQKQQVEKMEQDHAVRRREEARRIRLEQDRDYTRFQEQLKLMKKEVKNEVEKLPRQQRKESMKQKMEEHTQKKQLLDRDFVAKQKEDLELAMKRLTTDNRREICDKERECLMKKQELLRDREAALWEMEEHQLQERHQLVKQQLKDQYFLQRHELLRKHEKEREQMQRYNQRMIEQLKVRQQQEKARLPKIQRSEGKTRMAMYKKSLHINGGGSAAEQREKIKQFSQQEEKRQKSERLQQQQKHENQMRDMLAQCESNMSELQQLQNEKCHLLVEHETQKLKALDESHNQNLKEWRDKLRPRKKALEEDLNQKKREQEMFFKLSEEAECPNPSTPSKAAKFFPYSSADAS

T1 sequence (P10721 whole entry): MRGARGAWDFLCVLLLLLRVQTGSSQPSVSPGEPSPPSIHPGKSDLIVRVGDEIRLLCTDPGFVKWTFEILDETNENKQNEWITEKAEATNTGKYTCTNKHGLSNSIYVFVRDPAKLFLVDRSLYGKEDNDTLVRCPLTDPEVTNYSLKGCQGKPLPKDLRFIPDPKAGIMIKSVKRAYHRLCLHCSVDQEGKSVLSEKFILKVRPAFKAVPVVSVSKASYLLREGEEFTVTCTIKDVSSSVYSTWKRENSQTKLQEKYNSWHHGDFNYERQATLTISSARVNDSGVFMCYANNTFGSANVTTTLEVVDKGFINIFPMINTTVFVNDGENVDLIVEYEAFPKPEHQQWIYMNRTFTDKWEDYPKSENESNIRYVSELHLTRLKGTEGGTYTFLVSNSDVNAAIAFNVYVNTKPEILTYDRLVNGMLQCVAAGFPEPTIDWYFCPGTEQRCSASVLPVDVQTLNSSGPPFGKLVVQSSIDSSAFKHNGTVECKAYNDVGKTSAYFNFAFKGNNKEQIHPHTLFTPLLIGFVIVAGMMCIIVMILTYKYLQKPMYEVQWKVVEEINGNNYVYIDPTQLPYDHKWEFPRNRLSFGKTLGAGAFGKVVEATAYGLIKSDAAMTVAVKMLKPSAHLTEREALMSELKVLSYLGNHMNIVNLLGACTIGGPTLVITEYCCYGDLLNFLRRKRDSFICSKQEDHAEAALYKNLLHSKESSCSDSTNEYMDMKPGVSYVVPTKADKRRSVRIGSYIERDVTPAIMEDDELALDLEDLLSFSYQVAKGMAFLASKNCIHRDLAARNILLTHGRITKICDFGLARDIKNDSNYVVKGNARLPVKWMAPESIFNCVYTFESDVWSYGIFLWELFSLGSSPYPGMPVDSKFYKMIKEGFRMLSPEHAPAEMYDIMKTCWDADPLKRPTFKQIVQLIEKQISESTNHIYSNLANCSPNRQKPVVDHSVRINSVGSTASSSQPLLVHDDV
BCR/ABL p210 fusion protein, sequence (A1Z199 1-97): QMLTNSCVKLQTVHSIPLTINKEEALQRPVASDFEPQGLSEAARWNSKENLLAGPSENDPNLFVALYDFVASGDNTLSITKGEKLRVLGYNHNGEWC
Mast/stem cell growth factor receptor Kit (Homo sapiens), P10721 [N822K], sequence (P10721 whole entry N822K, the tested form may be a part): as the sequence (P10721 whole entry) above, with N822K counted along it
Mast/stem cell growth factor receptor Kit (Homo sapiens), P10721 [V654A], sequence (P10721 whole entry V654A, the tested form may be a part): as the sequence (P10721 whole entry) above, with V654A counted along it
Tyrosine-protein kinase ABL1, sequence (P00519 whole entry): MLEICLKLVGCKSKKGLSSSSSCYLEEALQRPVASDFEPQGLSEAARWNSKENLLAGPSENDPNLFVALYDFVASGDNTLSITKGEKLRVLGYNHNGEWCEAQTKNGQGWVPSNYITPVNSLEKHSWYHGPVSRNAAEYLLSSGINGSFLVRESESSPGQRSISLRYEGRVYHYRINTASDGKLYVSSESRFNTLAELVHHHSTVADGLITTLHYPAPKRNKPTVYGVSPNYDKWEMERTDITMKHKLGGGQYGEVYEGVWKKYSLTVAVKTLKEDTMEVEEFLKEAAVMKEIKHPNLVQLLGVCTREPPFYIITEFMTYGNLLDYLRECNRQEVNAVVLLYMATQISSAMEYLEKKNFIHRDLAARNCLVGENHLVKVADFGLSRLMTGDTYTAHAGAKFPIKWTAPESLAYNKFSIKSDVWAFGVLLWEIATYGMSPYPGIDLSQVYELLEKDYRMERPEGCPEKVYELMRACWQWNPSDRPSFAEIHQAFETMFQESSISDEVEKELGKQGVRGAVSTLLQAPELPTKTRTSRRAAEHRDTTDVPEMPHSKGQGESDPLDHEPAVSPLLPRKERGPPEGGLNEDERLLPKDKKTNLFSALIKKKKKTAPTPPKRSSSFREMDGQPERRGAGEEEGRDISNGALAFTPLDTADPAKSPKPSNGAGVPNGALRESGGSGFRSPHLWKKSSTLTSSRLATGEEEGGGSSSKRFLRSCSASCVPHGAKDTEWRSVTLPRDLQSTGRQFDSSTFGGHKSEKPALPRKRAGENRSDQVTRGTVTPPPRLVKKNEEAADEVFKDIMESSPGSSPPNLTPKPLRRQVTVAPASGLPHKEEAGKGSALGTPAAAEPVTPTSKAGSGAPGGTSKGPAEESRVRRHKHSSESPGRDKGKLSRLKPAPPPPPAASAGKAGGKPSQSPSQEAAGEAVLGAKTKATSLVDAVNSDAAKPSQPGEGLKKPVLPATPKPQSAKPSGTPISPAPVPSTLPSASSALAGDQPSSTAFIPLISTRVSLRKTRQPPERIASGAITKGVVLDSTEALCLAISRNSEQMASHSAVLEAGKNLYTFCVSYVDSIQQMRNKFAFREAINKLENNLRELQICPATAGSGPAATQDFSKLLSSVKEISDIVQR
Platelet-derived growth factor receptor beta, sequence (P09619 whole entry, the tested form may be a part): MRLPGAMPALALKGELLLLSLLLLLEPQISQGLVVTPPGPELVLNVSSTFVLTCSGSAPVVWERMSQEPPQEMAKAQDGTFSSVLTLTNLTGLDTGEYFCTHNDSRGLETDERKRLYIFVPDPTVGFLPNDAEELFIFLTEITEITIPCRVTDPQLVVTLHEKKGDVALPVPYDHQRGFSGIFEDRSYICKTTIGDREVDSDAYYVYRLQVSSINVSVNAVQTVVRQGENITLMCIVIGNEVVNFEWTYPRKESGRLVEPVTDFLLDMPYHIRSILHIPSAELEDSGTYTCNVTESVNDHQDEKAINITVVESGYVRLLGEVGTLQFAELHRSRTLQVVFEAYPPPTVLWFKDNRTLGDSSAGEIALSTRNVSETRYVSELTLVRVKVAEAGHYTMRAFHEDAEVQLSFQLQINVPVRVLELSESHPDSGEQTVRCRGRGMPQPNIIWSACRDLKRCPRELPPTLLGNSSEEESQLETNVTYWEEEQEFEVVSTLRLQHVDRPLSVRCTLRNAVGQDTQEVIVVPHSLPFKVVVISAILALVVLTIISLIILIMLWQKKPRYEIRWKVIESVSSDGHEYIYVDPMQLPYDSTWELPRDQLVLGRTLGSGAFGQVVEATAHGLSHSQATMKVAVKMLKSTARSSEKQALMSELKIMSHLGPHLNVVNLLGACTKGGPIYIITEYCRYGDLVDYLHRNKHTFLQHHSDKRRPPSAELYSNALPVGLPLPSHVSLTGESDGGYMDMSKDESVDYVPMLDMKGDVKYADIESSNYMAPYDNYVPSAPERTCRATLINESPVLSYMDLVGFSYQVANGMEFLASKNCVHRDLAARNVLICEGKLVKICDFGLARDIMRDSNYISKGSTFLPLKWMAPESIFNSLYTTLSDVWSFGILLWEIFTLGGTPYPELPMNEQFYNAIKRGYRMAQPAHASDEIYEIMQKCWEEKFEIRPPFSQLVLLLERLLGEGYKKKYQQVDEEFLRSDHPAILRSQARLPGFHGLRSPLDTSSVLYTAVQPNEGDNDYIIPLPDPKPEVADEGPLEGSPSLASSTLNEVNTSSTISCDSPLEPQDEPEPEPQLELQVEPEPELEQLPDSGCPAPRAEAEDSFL
Mast/stem cell growth factor receptor Kit (Homo sapiens), P10721 [L576P], sequence (P10721 whole entry L576P, the tested form may be a part): as the sequence (P10721 whole entry) above, with L576P counted along it

For Cc1ccc(NC(=O)c2ccc(CN3CCN(C)CC3)cc2)cc1Nc1nccc(-c2cccnc2)n1 [IMATINIB], the inhibition [1] was “Active” and the inhibition [2] was “Active”.
Cc1ccc(C(=O)N2CCC(Oc3cc(NC(=O)c4ccc(CN5CCN(C)CC5)c(C(F)(F)F)c4)ccc3C)CC2)cn1 gave an IC50 [3] of 116 nM, a GI50 (BaF3) of 670 nM and an AUC(0-t) [4] of 510 ng·h/mL. The GI50 [5] was 1840 nM, the GI50 [6] was 124 nM and the inhibition [7] was “Active”. The inhibition [8] was “Active”, the inhibition [9] was “Active” and the Activity [10] was 6.51 g. For the same molecule, the IC50 [11] was 46 nM, the AUC(0-inf) [12] was 2430 ng·h/mL and the IC50 [13] was 80 nM. For the same molecule, the Tmax [14] was 6 h, the IC50 [15] was 227 nM and the Activity (K562) was “Dose-dependent effect”. For the same molecule, the half-life [16] was 2.83 h, the Activity (MEG-01) was “Active” and the GI50 [17] was 221 nM. For the same molecule, the Activity (GISTT1) was “Active” and the Activity [18] was 0.6%.
